The subject of data set [1] is Ebolavirus. Nature of the data set: Antiviral activity against EBOV Kikwit infected in HeLa cells. The class given is functional, organism-based. Conditions: Orthoebolavirus.
Data set [2] in a line: Selectivity index, ratio of CC50 for african green monkey Vero E6 cells to EC50 for EBOV infected in Vero E6 cells. The class given is toxicity, cell-based. Conditions: read-out: Ratio CC50/EC50.
Data set [3] is described as follows: Cytotoxicity against african green monkey Vero E6 cells. The class given is toxicity, cell-based, Vero C1008. The settings on record: chlorocebus sabaeus.
The subject of data set [4] is Ebolavirus. The data set is described as follows: Antiviral activity against EBOV infected in HeLa cells. The data set is classed as functional, organism-based. Conditions: Orthoebolavirus.
For data set [5], the system named is Ebolavirus. Nature of the data set: Antiviral activity against EBOV-GP pseudotyped virus infected in Vero E6 cells preincubated with cells for 1 hr followed by viral addition and measured after 24 hrs by Steady-Glo microplate luminometer analysis. The class given is functional, organism-based. Conditions: Orthoebolavirus, Vero C1008. The gist of the method:
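VeroE6 cells (2 × 10⁴/well) were treated with compound at 10 nM–10 μM for 1 h at 37 °C, then infected with 5000 TCID of EBOV Mayinga GP-pseudotyped rVSVΔG-luciferase. Luciferase was read by Steady-Glo after 24 h.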

The nature of data set [6]: Selectivity index, ratio of CC50 for african green monkey Vero E6 cells to EC50 for EBOV-GP pseudotyped virus infected in Vero E6 cells. The data set is classed as toxicity, cell-based. Conditions: read-out: Ratio CC50/EC50.
Data set [7] is described as follows: Selectivity index, ratio of CC50 for african green monkey Vero E6 cells to EC50 for wild type Zaire EBOV Mayinga 1976 infected in Vero E6 cells. The data set is classed as toxicity, cell-based. The settings on record: read-out: Ratio CC50/EC50.
Data set [8] can be described thus: Drug concentration in BALB/c mouse plasma at 50 mg/kg, po measured upto 24 hrs by LC-MS/MS analysis. The data set is classed as ADME, organism-based. In short, it runs like this: (§1)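 Male BALB/c mice (8–12 weeks, 20–35 g) were given a single dose of test compound solution, either 10 mg/kg i.p. or 50 mg/kg p.o., at 10 mL/kg. Blood and then brain were taken from three mice per time point up to 24 h postdose. Plasma and brain levels were measured by LC–MS/MS, and parameters came from noncompartmental analysis.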

Data set [9] in a line: AUClast in BALB/c mouse brain at 10 mg/kg, ip measured upto 24 hrs by LC-MS/MS analysis. The settings on record: in vivo. The data set is classed as ADME, organism-based. The gist of the method: as §1
Data set [10] in a line: Drug concentration in BALB/c mouse brain at 50 mg/kg, po measured upto 24 hrs by LC-MS/MS analysis. The class given is ADME, organism-based. The settings on record: read-out: Ct. The gist of the method:
as §1

Data set [11] can be described thus: Toxicity in C57BL/6 mouse assessed as decrease in feed consumption at 100 mg/kg, po measured after 4 days. The class given is organism-based. The settings on record: in vivo, 96 h, time 4 day. In short, it runs like this:
(§2)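 Male and female C57BL/6 mice (3/sex/group) got a single oral gavage dose of 50, 100 or 250 mg/kg at 10 mL/kg, in 7.5% NMP, 7.5% Solutol HS-15, 25% PEG-400 and 60% RO water. Controls received vehicle. Clinical signs, body weight, percent weight gain and feed consumption were followed for 4 days, then survivors underwent euthanasia and gross pathology.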

Data set [12] is described as follows: Toxicity in C57BL/6 mouse assessed as mortality at 250 mg/kg, po measured after 4 days. The data set is classed as organism-based. The settings on record: in vivo, 96 h, time 4 day. The gist of the method: as §2
Data set [13] is described as follows: AUClast in BALB/c mouse plasma at 50 mg/kg, po measured upto 24 hrs by LC-MS/MS analysis. The data set is classed as ADME, organism-based. Conditions: in vivo. In short, it runs like this:
as §1

Data set [14] can be described thus: AUClast in BALB/c mouse plasma at 10 mg/kg, ip measured upto 24 hrs by LC-MS/MS analysis. The data set is classed as ADME, organism-based. Conditions: in vivo. The gist of the method: as §1
The nature of data set [15]: AUClast in BALB/c mouse brain at 50 mg/kg, po measured upto 24 hrs by LC-MS/MS analysis. The data set is classed as ADME, organism-based. Conditions: in vivo. The gist of the method:
as §1

The nature of data set [16]: Toxicity in C57BL/6 mouse assessed as tolerability at 50 mg/kg, po measured after 4 days. The class given is organism-based. The settings on record: in vivo, 96 h, time 4 day. The gist of the method:
as §2

Data set [17] is described as follows: Drug concentration in BALB/c mouse plasma at 10 mg/kg, ip measured upto 24 hrs by LC-MS/MS analysis. The data set is classed as ADME, organism-based. The gist of the method:
as §1

Data set [18] in a line: Drug concentration in BALB/c mouse brain at 10 mg/kg, ip measured upto 24 hrs by LC-MS/MS analysis. The data set is classed as ADME, organism-based. Conditions: read-out: Ct. The gist of the method:
as §1

Data set [19] in a line: Toxicity in C57BL/6 mouse assessed as decrease in body weight gain at 100 mg/kg, po measured after 4 days. Conditions: in vivo, 96 h, time 4 day. The class given is organism-based. In short, it runs like this:
as §2

A short description of data set [20]: Tmax in BALB/c mouse plasma at 10 mg/kg, ip measured upto 24 hrs by LC-MS/MS analysis. The data set is classed as ADME, organism-based. The settings on record: in vivo. In short, it runs like this:
as §1

A short description of data set [21]: Tmax in BALB/c mouse brain at 50 mg/kg, po measured upto 24 hrs by LC-MS/MS analysis. The settings on record: in vivo. The class given is ADME, organism-based. In short, it runs like this:
as §1

The nature of data set [22]: Cmax in BALB/c mouse brain at 50 mg/kg, po measured upto 24 hrs by LC-MS/MS analysis. The data set is classed as ADME, organism-based. Conditions: in vivo. The gist of the method:
as §1

The nature of data set [23]: Tmax in BALB/c mouse brain at 10 mg/kg, ip measured upto 24 hrs by LC-MS/MS analysis. The data set is classed as ADME, organism-based. The settings on record: in vivo. The gist of the method: as §1
Data set [24] can be described thus: Tmax in BALB/c mouse plasma at 50 mg/kg, po measured upto 24 hrs by LC-MS/MS analysis. The data set is classed as ADME, organism-based. Conditions: in vivo. The gist of the method: as §1
A short description of data set [25]: Cmax in BALB/c mouse plasma at 50 mg/kg, po measured upto 24 hrs by LC-MS/MS analysis. The data set is classed as ADME, organism-based. Conditions: in vivo. The gist of the method:
as §1

Data set [26] relates to Ebolavirus. The data set is described as follows: Antiviral activity against EBOV Zaire Kikwit infected in Huh-7 cells incubated for 48 to 72 hrs. The settings on record: Orthoebolavirus. The data set is classed as functional, organism-based.
The subject of data set [27] is Ebolavirus. The data set is described as follows: Antiviral activity against eGFP-EBOV infected in Vero E6 cells incubated for 48 hrs by spectrofluorometer assay. The data set is classed as functional, organism-based. The settings on record: Orthoebolavirus, Vero C1008, 48 h.

Broadly, the EC50 is the concentration needed to bring the measured effect to its halfway point. As a reminder, the CC50 is the concentration at which the toxic effect on the cells reaches its halfway point. For orientation: Tmax means the time at which the peak concentration occurs. The Cmax is the maximum level reached in the sampled fluid or tissue. The term IC50 denotes the concentration needed to halve the response being measured.

Molecule `Nc1ncnc2c([C@@H]3N[C@H](CO)[C@@H](O)[C@H]3O)c[nH]c12` registered an EC50 with Ebolavirus [1] of 11.8 µM.

In the case of `NC(=O)c1nc(F)c[nH]c1=O`, the selectivity ratio in data set [2] stood at 14.9. In data set [3], this molecule registered a CC50 of more than 1000 µM.

On to `CCC(CC)COC(=O)[C@H](C)N[P@](=O)(OC[C@H]1O[C@@](C#N)(c2ccc3c(N)ncnn23)[C@H](O)[C@@H]1O)Oc1ccccc1`, for which a half-maximal response with Ebolavirus [4] (EC50) required 0.14 µM.

Turning to `O=C(NCCc1ccccc1)c1ccc(-c2cccc(OC3CCNCC3)c2)s1`, the response with Ebolavirus [5] was half-maximal at 5.3 µM (EC50).

On to `O=C(Nc1ccccc1)c1ccc(-c2cccc(OC3CCNCC3)c2)s1`, for which the results for the selectivity ratio in data set [6] and in data set [7] were 4.7 and 113, respectively.

For `O=C(Nc1ccccc1)c1ccc(-c2ccc(OC3CCNCC3)cc2)s1`, the concentration at 24 h in data set [8] turned out to be 2040 nM; in data set [10] it was 14800 nM; in [17], 2740 nM; in data set [18], 4430 nM. Further, the AUClast in data set [9] worked out at 25429.34 ng·h/mL; in data set [13], 8610.24 ng·h/mL; in data set [14], 2973.11 ng·h/mL; in data set [15], 97086.13 ng·h/mL. In addition, the Activity result was “Toxic” in data set [11], “Toxic” in data set [12], “Non-Toxic” in data set [16] and “Toxic” in data set [19].

For the molecule `O=C(Nc1ccccc1)c1ccc(-c2ccccc2OC2CCNCC2)s1`, the Tmax in [20] was found to be 0.25 h; in data set [21], 6 h; in data set [23], 2 h; in data set [24] it was 1 h. Moreover, the Cmax in data set [22] amounted to 316.7 ng/mL; in data set [25], 112.31 ng/mL. Also, the concentration at 24 h was found to be 290 nM in data set [8], 810 nM in [10], 320 nM in [17] and 330 nM in [18]. Besides, the AUClast in [9] came out at 600.09 ng·h/mL; in data set [13], 541.78 ng·h/mL; in [14], 271.74 ng·h/mL; in data set [15], 3341.42 ng·h/mL.

Molecule `CC(C)C(=O)OC[C@H]1O[C@@](C#N)(c2ccc3c(N)ncnn23)[C@H](O)[C@@H]1O` [OBELDESIVIR] showed an EC50 with Ebolavirus [26] of 4.16 µM.

`CN(C)CCOc1ccc(/C(=C(/CCCl)c2ccccc2)c2ccccc2)cc1` [TOREMIFENE]: the IC50 in the data set with Ebolavirus [27] is 0.162 µM.

(Values after ChEMBL document CHEMBL5608238, “Discovery of Thiophene Derivatives as Potent, Orally Bioavailable, and Blood-Brain Barrier-Permeable Ebola Virus Entry Inhibitors” (J Med Chem, 2024).)
